How the values were obtained:
[1] = biological target: T1, Serine/threonine-protein kinase Sgk1 (Homo sapiens) (UniProt O00141); assay: Inhibition of SGK at 1 uM; values are per cent of control
T1 sequence (whole entry): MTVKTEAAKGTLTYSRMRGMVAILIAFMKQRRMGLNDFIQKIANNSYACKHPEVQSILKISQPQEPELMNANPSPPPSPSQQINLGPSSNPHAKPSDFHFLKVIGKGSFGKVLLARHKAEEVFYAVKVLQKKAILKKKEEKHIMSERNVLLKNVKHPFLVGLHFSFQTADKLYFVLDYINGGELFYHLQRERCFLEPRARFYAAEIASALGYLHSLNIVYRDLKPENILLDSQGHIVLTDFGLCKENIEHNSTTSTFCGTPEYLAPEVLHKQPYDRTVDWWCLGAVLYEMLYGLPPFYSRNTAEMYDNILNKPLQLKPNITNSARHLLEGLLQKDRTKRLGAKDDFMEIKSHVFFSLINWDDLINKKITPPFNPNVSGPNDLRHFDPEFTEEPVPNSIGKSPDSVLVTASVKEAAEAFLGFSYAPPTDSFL

[2] = biological target: Ribosomal protein S6 kinase alpha-4 (Homo sapiens) (UniProt O75676); assay: Inhibition of MSK2 at 0.1 uM; values are per cent of control
Chain of Ribosomal protein S6 kinase alpha-4 (Homo sapiens) (O75676 whole entry, looked up): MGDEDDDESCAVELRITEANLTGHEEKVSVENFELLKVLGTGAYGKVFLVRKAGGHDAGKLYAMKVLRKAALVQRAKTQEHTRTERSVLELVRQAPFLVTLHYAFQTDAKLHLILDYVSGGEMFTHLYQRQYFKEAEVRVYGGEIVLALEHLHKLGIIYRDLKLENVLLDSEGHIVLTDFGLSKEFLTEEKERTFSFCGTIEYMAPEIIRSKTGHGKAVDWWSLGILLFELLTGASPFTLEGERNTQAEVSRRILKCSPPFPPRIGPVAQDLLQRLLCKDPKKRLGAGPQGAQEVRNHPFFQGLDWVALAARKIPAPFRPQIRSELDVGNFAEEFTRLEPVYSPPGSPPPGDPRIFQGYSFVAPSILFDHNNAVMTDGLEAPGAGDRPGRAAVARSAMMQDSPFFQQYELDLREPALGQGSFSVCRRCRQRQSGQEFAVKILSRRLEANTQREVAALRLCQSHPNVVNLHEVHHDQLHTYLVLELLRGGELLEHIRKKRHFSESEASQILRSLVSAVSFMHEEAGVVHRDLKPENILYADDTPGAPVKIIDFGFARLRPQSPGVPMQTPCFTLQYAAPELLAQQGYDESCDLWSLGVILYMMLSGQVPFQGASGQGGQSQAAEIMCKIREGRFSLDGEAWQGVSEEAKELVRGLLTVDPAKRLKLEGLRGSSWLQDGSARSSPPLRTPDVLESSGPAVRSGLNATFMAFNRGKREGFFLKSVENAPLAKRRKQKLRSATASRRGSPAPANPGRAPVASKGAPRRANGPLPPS

[3] = biological target: Platelet-derived growth factor receptor beta (Homo sapiens) (UniProt P09619); assay: Inhibition of PDGFRbeta at 1 uM
In short: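 Single-point screen within a 108-kinase selectivity panel. Each kinase was tested with inhibitor at 0.1 and 1.0 micromolar, and activity was recorded as percent inhibition.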

[4] = biological target: Receptor tyrosine-protein kinase erbB-4 (Homo sapiens) (UniProt Q15303); assay: Inhibition of ErbB4 at 0.1 uM; values are per cent of control
Chain of Receptor tyrosine-protein kinase erbB-4 (Homo sapiens) (Q15303 whole entry): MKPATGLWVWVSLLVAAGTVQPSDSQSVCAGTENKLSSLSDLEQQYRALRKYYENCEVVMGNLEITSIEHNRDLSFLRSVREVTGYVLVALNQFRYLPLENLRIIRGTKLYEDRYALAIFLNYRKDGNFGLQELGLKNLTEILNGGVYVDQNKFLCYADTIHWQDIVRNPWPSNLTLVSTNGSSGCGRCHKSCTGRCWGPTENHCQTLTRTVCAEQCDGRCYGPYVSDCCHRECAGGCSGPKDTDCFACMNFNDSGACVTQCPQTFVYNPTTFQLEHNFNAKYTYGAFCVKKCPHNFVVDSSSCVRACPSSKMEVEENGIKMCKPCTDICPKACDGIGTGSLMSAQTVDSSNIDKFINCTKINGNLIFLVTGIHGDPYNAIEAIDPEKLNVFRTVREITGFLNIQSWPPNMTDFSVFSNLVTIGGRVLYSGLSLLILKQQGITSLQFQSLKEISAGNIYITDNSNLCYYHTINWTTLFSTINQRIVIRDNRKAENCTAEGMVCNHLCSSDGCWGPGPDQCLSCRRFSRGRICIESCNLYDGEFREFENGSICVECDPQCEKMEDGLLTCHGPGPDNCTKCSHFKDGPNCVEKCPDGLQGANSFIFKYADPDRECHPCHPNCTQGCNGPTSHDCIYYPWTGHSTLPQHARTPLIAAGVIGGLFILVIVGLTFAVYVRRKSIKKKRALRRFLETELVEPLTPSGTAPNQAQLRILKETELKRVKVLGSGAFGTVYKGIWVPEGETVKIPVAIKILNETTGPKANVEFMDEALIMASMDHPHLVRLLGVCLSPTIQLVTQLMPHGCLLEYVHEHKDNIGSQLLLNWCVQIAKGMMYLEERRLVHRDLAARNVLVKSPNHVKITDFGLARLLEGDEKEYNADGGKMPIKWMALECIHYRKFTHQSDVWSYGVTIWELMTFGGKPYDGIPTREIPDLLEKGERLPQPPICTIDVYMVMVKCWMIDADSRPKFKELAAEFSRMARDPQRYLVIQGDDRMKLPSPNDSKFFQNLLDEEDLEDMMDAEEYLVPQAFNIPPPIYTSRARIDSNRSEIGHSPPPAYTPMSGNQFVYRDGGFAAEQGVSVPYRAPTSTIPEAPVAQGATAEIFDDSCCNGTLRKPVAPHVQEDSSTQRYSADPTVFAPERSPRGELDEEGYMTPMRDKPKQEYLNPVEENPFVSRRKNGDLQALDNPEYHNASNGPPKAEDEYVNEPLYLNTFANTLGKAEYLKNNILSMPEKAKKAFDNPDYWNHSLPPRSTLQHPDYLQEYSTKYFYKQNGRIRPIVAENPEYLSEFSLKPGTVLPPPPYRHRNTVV

[5] = biological target: Ephrin type-A receptor 5 (Homo sapiens) (UniProt P54756); assay: Inhibition of EphA5 at 1 uM; values are per cent of control
[6] = biological target: BDNF/NT-3 growth factors receptor (Homo sapiens) (UniProt Q16620); assay: Inhibition of TrkB at 1 uM; values are per cent of control
Chain of BDNF/NT-3 growth factors receptor (Homo sapiens) (Q16620 32-822 limits assumed): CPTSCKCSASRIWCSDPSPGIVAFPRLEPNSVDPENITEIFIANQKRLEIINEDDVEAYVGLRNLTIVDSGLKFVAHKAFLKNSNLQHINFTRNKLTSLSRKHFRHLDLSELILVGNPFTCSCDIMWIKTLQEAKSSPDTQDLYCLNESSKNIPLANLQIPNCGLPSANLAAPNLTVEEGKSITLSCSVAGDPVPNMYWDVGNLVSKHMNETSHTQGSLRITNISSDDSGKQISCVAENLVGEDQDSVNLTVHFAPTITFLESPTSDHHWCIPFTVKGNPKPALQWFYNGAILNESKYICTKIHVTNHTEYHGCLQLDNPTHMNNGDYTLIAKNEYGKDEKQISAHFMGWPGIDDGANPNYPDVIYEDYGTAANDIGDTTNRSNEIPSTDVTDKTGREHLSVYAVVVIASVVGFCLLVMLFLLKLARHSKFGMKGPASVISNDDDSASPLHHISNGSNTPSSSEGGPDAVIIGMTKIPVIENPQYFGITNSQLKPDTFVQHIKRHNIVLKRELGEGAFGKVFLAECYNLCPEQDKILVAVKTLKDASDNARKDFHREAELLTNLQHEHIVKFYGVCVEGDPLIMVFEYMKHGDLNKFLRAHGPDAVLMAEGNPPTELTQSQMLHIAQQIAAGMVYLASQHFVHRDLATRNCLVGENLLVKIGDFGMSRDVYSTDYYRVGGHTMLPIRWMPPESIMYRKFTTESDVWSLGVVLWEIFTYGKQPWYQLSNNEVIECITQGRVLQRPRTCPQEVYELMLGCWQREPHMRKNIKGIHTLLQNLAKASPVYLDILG

[7] = biological target: T2, Serine/threonine-protein kinase D2 (Homo sapiens) (UniProt Q9BZL6); assay: Inhibition of PKD2 at 1 uM; values are per cent of control
T2 sequence (whole entry): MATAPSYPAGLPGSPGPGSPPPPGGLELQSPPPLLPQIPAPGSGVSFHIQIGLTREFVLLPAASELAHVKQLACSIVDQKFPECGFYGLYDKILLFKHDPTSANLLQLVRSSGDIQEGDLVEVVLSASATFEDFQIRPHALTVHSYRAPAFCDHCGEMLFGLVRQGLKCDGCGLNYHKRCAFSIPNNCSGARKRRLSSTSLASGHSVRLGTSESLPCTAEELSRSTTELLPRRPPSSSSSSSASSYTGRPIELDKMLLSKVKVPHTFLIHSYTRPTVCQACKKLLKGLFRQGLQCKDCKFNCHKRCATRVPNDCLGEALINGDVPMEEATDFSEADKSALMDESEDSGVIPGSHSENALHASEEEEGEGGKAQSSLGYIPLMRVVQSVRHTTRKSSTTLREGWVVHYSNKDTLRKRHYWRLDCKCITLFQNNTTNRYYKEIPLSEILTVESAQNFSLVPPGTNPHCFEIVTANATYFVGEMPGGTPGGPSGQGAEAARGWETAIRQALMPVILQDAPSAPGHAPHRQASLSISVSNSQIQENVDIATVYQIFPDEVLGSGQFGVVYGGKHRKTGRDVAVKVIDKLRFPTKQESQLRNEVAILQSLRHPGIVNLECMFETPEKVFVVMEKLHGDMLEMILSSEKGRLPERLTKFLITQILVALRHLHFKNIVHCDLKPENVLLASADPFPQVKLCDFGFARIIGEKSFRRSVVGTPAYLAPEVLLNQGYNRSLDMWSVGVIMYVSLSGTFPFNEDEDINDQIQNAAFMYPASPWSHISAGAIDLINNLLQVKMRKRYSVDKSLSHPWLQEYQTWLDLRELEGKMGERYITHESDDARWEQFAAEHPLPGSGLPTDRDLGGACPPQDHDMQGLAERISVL

[8] = Inhibition of MAPK2 at 0.1 uM; conditions: values are per cent of control
[9] = biological target: LIM domain kinase 1 (Homo sapiens) (UniProt P53667); assay: Inhibition of LIMK1 at 1 uM; values are per cent of control
Chain of LIM domain kinase 1 (Homo sapiens) (P53667 whole entry, looked up, the tested form may be a part): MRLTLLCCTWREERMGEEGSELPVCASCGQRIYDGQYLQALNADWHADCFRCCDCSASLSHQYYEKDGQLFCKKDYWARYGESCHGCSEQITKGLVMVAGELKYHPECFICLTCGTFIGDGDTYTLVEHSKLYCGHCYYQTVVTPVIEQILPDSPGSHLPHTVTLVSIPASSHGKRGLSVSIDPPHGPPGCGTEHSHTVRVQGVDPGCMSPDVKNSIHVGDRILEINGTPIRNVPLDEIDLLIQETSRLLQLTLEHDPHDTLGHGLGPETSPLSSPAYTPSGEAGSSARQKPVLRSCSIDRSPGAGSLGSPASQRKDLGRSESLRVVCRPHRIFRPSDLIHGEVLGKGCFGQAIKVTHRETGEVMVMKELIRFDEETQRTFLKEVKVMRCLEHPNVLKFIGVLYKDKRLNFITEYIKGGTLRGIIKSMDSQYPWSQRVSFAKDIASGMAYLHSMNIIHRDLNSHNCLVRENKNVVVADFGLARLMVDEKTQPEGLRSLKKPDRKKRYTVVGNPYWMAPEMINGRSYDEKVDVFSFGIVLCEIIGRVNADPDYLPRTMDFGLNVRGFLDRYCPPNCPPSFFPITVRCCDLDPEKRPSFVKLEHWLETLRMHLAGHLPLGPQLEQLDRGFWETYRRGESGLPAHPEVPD

[10] = biological target: Tyrosine-protein kinase Fer (Homo sapiens) (UniProt P16591); assay: Inhibition of Fer at 0.1 uM; values are per cent of control
Chain of Tyrosine-protein kinase Fer (Homo sapiens) (P16591 whole entry, looked up): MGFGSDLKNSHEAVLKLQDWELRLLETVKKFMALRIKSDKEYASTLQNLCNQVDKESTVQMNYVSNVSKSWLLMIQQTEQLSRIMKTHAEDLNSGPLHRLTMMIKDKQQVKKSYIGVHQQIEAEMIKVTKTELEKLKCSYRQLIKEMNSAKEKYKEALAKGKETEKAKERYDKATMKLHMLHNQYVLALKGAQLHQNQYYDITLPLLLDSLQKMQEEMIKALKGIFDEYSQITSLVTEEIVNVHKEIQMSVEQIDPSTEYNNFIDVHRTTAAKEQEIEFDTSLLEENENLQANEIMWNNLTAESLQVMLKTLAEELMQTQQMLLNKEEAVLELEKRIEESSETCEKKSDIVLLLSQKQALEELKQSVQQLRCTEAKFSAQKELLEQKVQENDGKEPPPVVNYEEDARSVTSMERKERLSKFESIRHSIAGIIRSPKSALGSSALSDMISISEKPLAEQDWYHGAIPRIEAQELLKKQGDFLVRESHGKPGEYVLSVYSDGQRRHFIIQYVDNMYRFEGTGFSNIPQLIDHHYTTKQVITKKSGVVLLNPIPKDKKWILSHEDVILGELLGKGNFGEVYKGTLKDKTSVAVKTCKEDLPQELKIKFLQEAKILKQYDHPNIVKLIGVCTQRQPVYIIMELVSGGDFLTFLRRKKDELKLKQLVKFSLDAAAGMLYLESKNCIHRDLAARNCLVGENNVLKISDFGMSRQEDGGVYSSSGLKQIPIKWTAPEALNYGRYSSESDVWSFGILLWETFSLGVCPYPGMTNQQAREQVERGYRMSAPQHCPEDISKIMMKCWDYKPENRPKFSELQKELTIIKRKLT

[11] = biological target: Mitogen-activated protein kinase 10 (Homo sapiens) (UniProt P53779); assay: Inhibition of JNK3 at 1 uM
Chain of Mitogen-activated protein kinase 10 (Homo sapiens) (P53779 whole entry): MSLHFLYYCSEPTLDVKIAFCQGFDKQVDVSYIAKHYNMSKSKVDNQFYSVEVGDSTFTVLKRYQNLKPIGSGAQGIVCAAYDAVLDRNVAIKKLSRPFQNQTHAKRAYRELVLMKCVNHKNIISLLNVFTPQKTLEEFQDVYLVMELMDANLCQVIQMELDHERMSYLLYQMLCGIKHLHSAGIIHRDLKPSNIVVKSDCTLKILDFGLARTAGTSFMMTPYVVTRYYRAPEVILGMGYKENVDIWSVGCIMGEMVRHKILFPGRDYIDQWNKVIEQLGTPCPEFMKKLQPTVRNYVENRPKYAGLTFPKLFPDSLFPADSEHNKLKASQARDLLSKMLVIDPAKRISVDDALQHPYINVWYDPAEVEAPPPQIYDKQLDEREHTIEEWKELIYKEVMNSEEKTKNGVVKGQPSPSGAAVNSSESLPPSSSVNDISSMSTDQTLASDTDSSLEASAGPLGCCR
In short: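 Single-point profiling in a panel of 108 kinases. Each selected inhibitor was tested at two concentrations, 0.1 and 1.0 micromolar. Values are reported as inhibition at each concentration.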

[12] = biological target: T3, Serine/threonine-protein kinase TBK1 (Homo sapiens) (UniProt Q9UHD2); assay: Inhibition of TBK1 at 0.1 uM; values are per cent of control
T3 sequence (whole entry): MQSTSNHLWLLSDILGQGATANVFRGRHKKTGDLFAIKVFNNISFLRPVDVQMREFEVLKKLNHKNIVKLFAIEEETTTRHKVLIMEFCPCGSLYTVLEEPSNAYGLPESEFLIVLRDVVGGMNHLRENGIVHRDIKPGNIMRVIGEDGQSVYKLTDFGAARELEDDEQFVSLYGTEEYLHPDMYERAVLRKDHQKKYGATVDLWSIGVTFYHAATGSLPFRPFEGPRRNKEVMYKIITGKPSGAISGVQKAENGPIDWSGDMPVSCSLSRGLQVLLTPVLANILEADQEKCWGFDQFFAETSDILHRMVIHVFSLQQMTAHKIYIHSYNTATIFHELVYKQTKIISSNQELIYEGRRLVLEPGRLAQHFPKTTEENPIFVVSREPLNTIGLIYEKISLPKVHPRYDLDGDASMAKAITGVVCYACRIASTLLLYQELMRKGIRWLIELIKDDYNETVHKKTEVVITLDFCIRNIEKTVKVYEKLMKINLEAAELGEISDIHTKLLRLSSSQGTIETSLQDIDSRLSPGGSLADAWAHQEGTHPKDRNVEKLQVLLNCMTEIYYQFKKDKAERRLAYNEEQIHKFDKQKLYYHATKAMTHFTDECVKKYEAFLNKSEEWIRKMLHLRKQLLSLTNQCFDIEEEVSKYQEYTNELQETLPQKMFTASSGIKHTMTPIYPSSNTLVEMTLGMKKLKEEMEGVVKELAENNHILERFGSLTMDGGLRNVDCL

| Structure (SMILES) | residual activity [1] [%] | residual activity [2] [%] | inhibition [3] [%] | residual activity [4] [%] | residual activity [5] [%] | residual activity [6] [%] | residual activity [7] [%] | residual activity [8] [%] | residual activity [9] [%] | residual activity [10] [%] | inhibition [11] [%] | residual activity [12] [%] |
| --- | --- | --- | --- | --- | --- | --- | --- | --- | --- | --- | --- | --- |
| Cc1ccc2cc(-c3n[nH]c4ccc(NC5CCNC5)cc34)[nH]c2c1 (centres undefined) | 32 | 39 | 34 | 81 | 50 | 1 | 12 | 108 | 4 | 5 | 36 | 19 |
| Cc1ccc2cc(-c3n[nH]c4ccc(NC5CCN(Cc6ccccc6)CC5)cc34)[nH]c2c1 | 97 | 106 | 42 | 43 | 22 | 0 | 80 | 100 | 73 | 49 | 91 | 53 |

Reference: ChEMBL document CHEMBL1681705, “Optimisation of ITK inhibitors through successive iterative design cycles” (Bioorg Med Chem Lett, 2011)
